Screens: PubChem BioAssay, The Scripps Research Institute Molecular Screening Center
TDP2 inh = blocks human TDP2 phosphodiesterase activity; O95551; recombinant TDP2, T5PNP hydrolysis, p-nitrophenol absorbance 415 nm; inhibition, % at 12.8 µM; 370,000 compounds, 0.34% hits; AID 720702;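 active means inhibition above the mean of all tested compounds plus 3 SD, set per campaign, cut at about 25% in these data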
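Test system: human TDP2 enzyme; Input: 120 nM TDP2 per well; Buffer or medium: Mg2+-containing Tris-HCl buffer, pH 7.5; Reagent: 5 mM T5PNP; Dosing: 12.8 µM single point, 1% DMSO; Incubation: reaction 2 h, 37 °C; Detection: p-Nitrophenol epi absorbance; Read-out: % inhibition relative to enzyme-containing and enzyme-free wells; Replicates: single well per compound.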
UHRF1 binding = UHRF1 methyl-DNA binding inhibition. Q96T88. UHRF1 binding to methylated oligo, TR-FRET. inhibition, % at 4.4 µM. 370,000 compounds, 0.75% hits; in the data active means inhibition above about 21%;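 further: UHRF1 SRA domain binding a hemimethylated CpG hairpin DNA probe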
Rin1-Abl PPI inh = human Rin1-Abl interaction inhibition | P00519+Q13671 | 360,000 compounds, 0.4% hits | TR-FRET Rin1/Abl binding, biochemical | inhibition, % at 7.35 µM; in the data active means inhibition above about 5%, passing the limit was not always enough
LEDGF integ inh = blocks HIV-1 LEDGF/p75-dependent DNA integration | TR-FRET IN-LEDGF/p75 DNA integration, Eu/Cy5 | inhibition, % at 3.7 µM | 370,000 compounds, 0.64% hits | AID 743269;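 active means inhibition above the screen-wide mean plus 3 SD, cut at about 13% in these data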;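 further: signal is the Cy5 over europium emission ratio at 671 and 618 nm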
MBD2 DNA inh = MBD2-methylated oligo binding inhibition | TR-FRET, MBD2 binding to methylated oligonucleotide | inhibition, % at 4.4 µM | 370,000 compounds, 0.31% hits | AID 686964; in the data active means inhibition above about 13%
Rin1-Abl confirm = Rin1-Abl interaction inhibition confirmation; shares compounds with Rin1-Abl PPI inh; TR-FRET Rin1-Abl binding, purified proteins; inhibition, % at 7.35 µM; 1,300 compounds, 49% hits; in the data active means inhibition above about 6.5%
GFP quench-1 = GFP fluorescence interference artifact. shares compounds with Rin1-Abl PPI inh. inhibitors/quenchers counterscreen. inhibition, % at 6.75 µM. 1,300 compounds, 8.5% hits. AID 602125; in the data active means inhibition above about 6.5%;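 further: ABL1-eGFP fusion protein alone without its partner RIN1-SBP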
GFP quench DR = quenches GFP in dose response, Rin1-Abl counter-screen. shares compounds with Rin1-Abl PPI inh. 230 tested, under 10 active. IC50, µM. GFP fluorescence interference/quenching counterscreen;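 further: ABL1-eGFP fusion protein alone without its RIN1 binding partner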
GFP quench-2 = quenches GFP fluorescence in Rin1-Abl counterscreen | shares compounds with Rin1-Abl PPI inh | GFP fluorescence quenching counterscreen, biochemical | IC50, µM | 25 tested, under 10 active | AID 602397
Large screens that a line does not name were inactive (follow-up assays come after a bar, where shown). Shown are actives, neighbours in structure and some others; about 1.9% of the full set was active somewhere. Unless noted, how the calls were made is not given here.

CN(CCc1ccccc1)C(=O)c1ccc(NC(=O)Cc2ccc(NC(=O)C3CCN(C(=O)C4CCCCC4)CC3)cc2)cc1	Rin1-Abl PPI inh 31 | Rin1-Abl confirm 30 | GFP quench-1 inactive | GFP quench DR inactive
CN(C)CCNC(=O)c1cccc(S(=O)(=O)Nc2ccc(F)cc2)c1	Rin1-Abl PPI inh 9.2 | Rin1-Abl confirm inactive | GFP quench-1 inactive
CN(C(=O)c1ccc(NC(=O)Cc2cccc(NC(=O)C3CCN(C(=O)C4CCCC4)CC3)c2)cc1)C1CCCC1	none
CCN(Cc1cn(Cc2ccccc2)nn1)S(=O)(=O)c1ccc(F)cc1Br	none (no result: Rin1-Abl PPI inh)
Cc1cccc(NC(=O)NCc2ccc3c(c2)cc(C)n3C)c1	Rin1-Abl PPI inh 7.8 | Rin1-Abl confirm inactive | GFP quench-1 inactive
Cc1c(NC(=O)c2ccc(Cl)s2)c(=O)n(-c2ccccc2)n1C	Rin1-Abl PPI inh 6.2 | Rin1-Abl confirm inactive | GFP quench-1 inactive
O=C(O)/C=C/c1ccccc1[N+](=O)[O-]	none
O=S1(=O)c2c(cccc2N2CCC[C@@H]2CO)O[C@@H]2CCN1C2	none (no result: Rin1-Abl PPI inh)
O=c1cc(OCc2ccccc2)cc[nH]1	Rin1-Abl PPI inh 96, LEDGF integ inh 24 | Rin1-Abl confirm 99 | GFP quench-1 inactive | GFP quench DR inactive | GFP quench-2 inactive
O=C(CCn1c(=O)oc2ccccc21)NC1=NCCS1	Rin1-Abl PPI inh 10.0 | Rin1-Abl confirm inactive | GFP quench-1 inactive
O=C(CCCN1C(=O)/C(=C\c2ccco2)SC1=S)Nc1ccc2ccccc2c1	none
CN(CCc1ccccc1)C(=O)c1ccc(NC(=O)Cc2cccc(NC(=O)C3CCN(C(=O)C4CCCC4)CC3)c2)cc1	Rin1-Abl PPI inh 12 | Rin1-Abl confirm 16 | GFP quench-1 inactive
CC(=O)NN1C(=O)/C(=C/c2ccc(Br)o2)SC1=S	Rin1-Abl PPI inh 6.5 | Rin1-Abl confirm inactive | GFP quench-1 inactive
CC(=O)c1cccc(N(CC(=O)NC2CCCC2)C(=O)c2ccc(C)s2)c1	Rin1-Abl PPI inh 7.5 | Rin1-Abl confirm inactive | GFP quench-1 inactive
CC(C)(C)c1ccc(S(=O)(=O)NNC(=O)C2CCN(Cc3cccc(F)c3)CC2)cc1	UHRF1 binding 23.6
CC(C)CN1CN2CCc3ccccc3C2CS1(=O)=O (configuration not stated)	none (no result: Rin1-Abl PPI inh)
CN1CCN(c2ccc(NC(=O)c3ccc(-c4ccccc4F)o3)cc2)CC1	UHRF1 binding 37.3
CCC1(C)Cc2ccccc2-c2nc(NCCCO)[nH]c(=O)c21 (configuration not stated)	none
CCOc1ccc(/C=N/Nc2cc(N3CCOCC3)ncn2)c(O)c1	Rin1-Abl PPI inh 8.3 | Rin1-Abl confirm inactive | GFP quench-1 inactive
CC(C)CN1C(=O)NC(NS(=O)(=O)c2ccc(N)cc2)(C(F)(F)F)C1=O (configuration not stated)	Rin1-Abl PPI inh 6.7 | Rin1-Abl confirm inactive | GFP quench-1 inactive
O=C(COc1ncnc2c1cnn2-c1ccccc1)Nc1ccc(S(=O)(=O)N2CCCCC2)cc1	Rin1-Abl PPI inh 8.8 | Rin1-Abl confirm inactive | GFP quench-1 inactive
COC(=O)[C@]12C[C@H](CC(=O)N3CCN(C(=O)c4ccco4)CC3)C(=O)N(Cc3ccc4c(c3)OCO4)C1=C[C@H](C(C)C)O[C@@H]2C1CC1	none (no result: Rin1-Abl PPI inh)
O=c1c(-c2ccc(O)cc2)coc2cc(O)cc(O)c12	none
C#CCN1C(=O)[C@@](O)(c2cccn2C)c2cc(F)ccc21	none (no result: Rin1-Abl PPI inh)
COCCn1c2nc(=O)n(-c3ccccc3)c(=O)c-2nc2ccccc21	none
CC1CCCC(NC(=O)COC(=O)Cc2c[nH]c3ccccc23)C1C (configuration not stated)	none
O=[N+]([O-])c1cccc(OC[C@@H](O)CN2CCC(C(O)(c3ccccc3)c3ccccc3)CC2)c1	none (no result: Rin1-Abl PPI inh)
CN(C(=O)c1ccc(NC(=O)Cc2cccc(NC(=O)C3CCN(C(=O)C4CCCCC4)CC3)c2)cc1)C1CC1	Rin1-Abl PPI inh 14 | Rin1-Abl confirm 26 | GFP quench-1 inactive | GFP quench DR inactive
COc1ccc(OC)c(NC(=O)Cc2ccc(NC3=NC4CS(=O)(=O)CC4S3)cc2)c1 (configuration not stated)	Rin1-Abl PPI inh 22 | Rin1-Abl confirm 27 | GFP quench-1 inactive | GFP quench DR inactive
CN(CCc1ccccc1)C(=O)c1ccc(NC(=O)Cc2ccc(NC(=O)C3CCN(C(=O)C4CCC4)CC3)cc2)cc1	Rin1-Abl PPI inh 27 | Rin1-Abl confirm 26 | GFP quench-1 inactive | GFP quench DR inactive
O=C(CN(CCc1ccccc1)S(=O)(=O)c1ccc(Cl)s1)N1CCOCC1	none (no result: Rin1-Abl PPI inh)
CSc1ccc(CN2CCCC(CO)(Cc3ccccc3)C2)cc1 (configuration not stated)	none
CN(C)/C=C1\N=C(c2cccnc2Oc2ccc(Cl)cc2)OC1=O	none
CC1CCCCN1c1ncnc(N)c1[N+](=O)[O-] (configuration not stated)	Rin1-Abl PPI inh 7.2 | Rin1-Abl confirm inactive | GFP quench-1 inactive
CCOC(=O)N1CCN(C(=O)CSc2nnc(Cc3cccn3C)n2CCc2ccccc2)CC1	Rin1-Abl PPI inh 5.7 | Rin1-Abl confirm inactive | GFP quench-1 inactive
CC1(C)CC(=O)c2cn3c(nc2C1)nc1ccccc13	Rin1-Abl PPI inh 7.8 | Rin1-Abl confirm 10 | GFP quench-1 inactive
Cc1c(NC(=O)CSc2ncccn2)c(=O)n(-c2ccccc2)n1C	Rin1-Abl PPI inh 5.4 | Rin1-Abl confirm inactive | GFP quench-1 inactive
Cc1cc(C)cc(OC2CCCCC2NS(=O)(=O)c2ccccc2)c1 (configuration not stated)	none
CN(CC(=O)Nc1ccc(Cl)c(Cl)c1)C(=O)/C=C/c1ccc(F)cc1	Rin1-Abl PPI inh 9.5 | Rin1-Abl confirm inactive | GFP quench-1 inactive
Cc1c(Cl)cccc1N=C(N)N=C(N)N	Rin1-Abl PPI inh 9.1 | Rin1-Abl confirm inactive | GFP quench-1 inactive
O=C(NCCc1ccc(Cl)cc1)c1ccc(NC2=NC3CS(=O)(=O)CC3S2)cc1 (configuration not stated)	Rin1-Abl PPI inh 7.4 | Rin1-Abl confirm 8.1 | GFP quench-1 inactive
CC(C)C[C@H](NC(C)(C)C(=O)NC1CCCCC1)C(=O)NCCc1c[nH]c2ccccc12	none (no result: Rin1-Abl PPI inh)
CCCCCCCCN1C(=O)[C@@H](CC(=O)NCCCOC)C[C@@]2(C(=O)OC)C1=C[C@H](COCc1ccccc1)O[C@@H]2C	none (no result: Rin1-Abl PPI inh)
